Holding throughout (type): functional, cell-based
Assay [1] relates to A549. Put plainly: Cytotoxicity against human A549 cells by SRB assay.
In assay [2] the test system is SMMC-7721. Put plainly: Cytotoxicity against human SMMC7721 cells by SRB assay. For orientation: In SRB staining, fixed cells bind dye roughly in proportion to their protein.
Assay [3] relates to HeLa. Put plainly: Cytotoxicity against human HeLa cells by SRB assay.
In assay [4] the test system is HepG2. Put plainly: Lipid-lowering activity in human HepG2 cells assessed as reduction in oleic acid-elicited intracellular lipid accumulation at 10 uM after 6 hrs by Oil Red O staining method. An outline of the steps:
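HepG2 cells were kept in DMEM with 10% FBS and penicillin/streptomycin (100 μg/mL). At 70−80% confluence, cells were loaded with oleic acid (100 μM in DMEM) for 12 h. They were then exposed to test agent (10 μM) in DMEM/100 μM oleic acid for a further 6 h. Simvastatin served as positive control and DMEM/oleic acid as blank. Lipid was read by Oil Red O staining.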

Usually IC50 stands for the concentration at which inhibition is half-maximal. A lower IC50 goes with inhibition by little substance.

Each structure is given as a SMILES string. Activity calls are given as the source filed them. The calls are words filed in the database; no cut-off is given here. Positions of bridges follow the written chain, without caps; N, C: chain ends. Non-standard residues stand in square brackets, D forms with d. Residues, ends and D or L forms follow the SMILES beside them. NMeW = CN[C@@H](Cc1c[nH]c2ccccc12)C(=O)O; 2Abz = Nc1ccccc1C(=O)O

For the compound `CC(=O)N[C@H]1Cc2cn(c3ccccc23)C(=O)c2ccccc2NC(=O)[C@@H]2CCCN2C1=O` (Ac-Trp-Pro-[2Abz]; lactam 1-C), the IC50 in assay [1], in assay [2] and in assay [3] was over 100 µM in each case.

Take `CC(=O)N(C)[C@@H]1C(=O)N2CCC[C@H]2C(=O)Nc2ccccc2C(=O)n2cc(c3c(O)cccc32)[C@H]1O`: the IC50 in assay [1], in assay [2] and in assay [3] was over 100 µM throughout.

Consider `CC(=O)N(C)[C@H]1Cc2cn(c3ccccc23)C(=O)c2ccccc2NC(=O)[C@@H]2CCCN2C1=O` (Ac-[NMeW]-Pro-[2Abz]; lactam 1-C), for which the IC50 in assay [1], in assay [2] and in assay [3] was over 100 µM in each case.

Take `CC(=O)N(C)[C@@H]1C(=O)N2CCC[C@H]2C(=O)Nc2ccccc2C(=O)n2cc(c3ccccc32)[C@H]1O`: the IC50 in assay [1], in assay [2] and in assay [3] was over 100 µM each time. In assay [4], the outcome was Active.
